PostGolgi ctrl – growth of the yeast control strain, post-Golgi counter-screen | inhibition, % at 10 µM | efflux-deficient yeast background strain, growth absorbance A615, 16 h | 98,000 tested, 5% active | AID 738
Her2 expr inh – Her2 kinase expression inhibition; P04626; SKBR-3 HER2 protein level, AlphaScreen, 18-24 h; active compounds read low; HER2 level % of control, % at 10 µM; 65,000 tested, 0.69% active; AID 645;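 active = HER2 level under 5% of the carrier-only control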;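 also: lower value means stronger loss of Her2 protein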
Target sequence (P04626 whole entry, looked up): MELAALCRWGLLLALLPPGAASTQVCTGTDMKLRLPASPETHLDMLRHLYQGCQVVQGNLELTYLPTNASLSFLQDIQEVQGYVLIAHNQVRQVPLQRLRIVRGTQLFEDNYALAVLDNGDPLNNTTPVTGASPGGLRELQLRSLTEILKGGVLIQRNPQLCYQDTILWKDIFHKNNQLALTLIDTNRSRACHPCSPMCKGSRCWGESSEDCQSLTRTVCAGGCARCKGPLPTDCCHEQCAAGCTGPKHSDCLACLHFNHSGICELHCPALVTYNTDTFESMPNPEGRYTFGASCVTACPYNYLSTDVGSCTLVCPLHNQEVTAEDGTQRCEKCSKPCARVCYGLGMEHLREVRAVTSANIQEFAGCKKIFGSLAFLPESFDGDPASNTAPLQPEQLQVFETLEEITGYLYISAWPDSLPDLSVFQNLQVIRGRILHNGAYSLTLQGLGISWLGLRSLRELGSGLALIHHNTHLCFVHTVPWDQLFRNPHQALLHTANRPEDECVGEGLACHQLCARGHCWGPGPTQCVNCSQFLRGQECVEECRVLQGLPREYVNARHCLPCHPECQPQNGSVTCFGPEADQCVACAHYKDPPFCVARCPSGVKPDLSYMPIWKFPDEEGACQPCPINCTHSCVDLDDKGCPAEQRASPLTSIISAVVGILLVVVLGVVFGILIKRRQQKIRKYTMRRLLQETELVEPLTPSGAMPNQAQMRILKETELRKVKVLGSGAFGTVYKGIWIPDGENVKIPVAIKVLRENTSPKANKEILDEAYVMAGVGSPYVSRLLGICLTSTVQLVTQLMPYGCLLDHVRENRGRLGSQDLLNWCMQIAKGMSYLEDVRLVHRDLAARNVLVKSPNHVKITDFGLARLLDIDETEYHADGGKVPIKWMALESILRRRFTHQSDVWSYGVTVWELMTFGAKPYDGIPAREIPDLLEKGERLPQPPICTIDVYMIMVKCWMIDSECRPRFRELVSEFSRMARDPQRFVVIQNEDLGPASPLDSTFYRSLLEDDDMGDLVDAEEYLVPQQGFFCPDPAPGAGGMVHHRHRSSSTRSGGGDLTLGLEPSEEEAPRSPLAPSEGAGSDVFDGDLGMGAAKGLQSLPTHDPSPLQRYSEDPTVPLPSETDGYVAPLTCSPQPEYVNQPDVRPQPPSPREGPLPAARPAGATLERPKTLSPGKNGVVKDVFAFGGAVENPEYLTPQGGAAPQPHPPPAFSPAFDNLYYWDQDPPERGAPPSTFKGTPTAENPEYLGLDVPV
E coli WT exp – growth inhibitors of E. coli BW25113 wild type. OD600 absorbance. growth inhibition, % at 100 µM. 98,000 tested, 0.15% active. AID 710;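 active = growth inhibition above about 50% at one test dose, limit read from the data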;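 also: growth measured after 20 h incubation at 37 °C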
PostGolgi yeast – growth inhibition of a yeast mutant, post-Golgi transport screen; AID 739; 98,000 tested, 0.9% active; post-Golgi transport phenotypic cell assay; inhibition, % at 10 µM;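 also: yeast cells grown in 1536-well plates; yeast grown about 18 h at 30C before absorbance read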
Ecoli tolC – E. coli tolC mutant growth inhibition. E. coli BW25113 tolC mutant growth, OD615. growth inhibition, % at 10 µM (by protocol). 65,000 tested, 2.2% active. AID 573;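 active = growth inhibition at or above a cutoff equal to the mean over every tested compound plus 3 SD, cut at about 60% in these data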;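 also: growth measured after 20 h incubation at 37 °C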
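Assay system: tolC-deleted E. coli BW25113. Medium: kanamycin-containing LB broth (50 µg/mL). Dosing: 10 µM final, single dose. Timing: bacterial growth with compound for 20 h at 37 °C. Detection: A615 absorbance measurement. Read-out basis: growth inhibition in percent.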
A number is an active result; i = inactive; nt = not tested or not shown. In the library only some 6.6% were active in any assay of this set; here they are far more common. Rule as the data show it, unless noted: active = inhibition above about 30%; inactive = the rest.

SMILES	PostGolgi ctrl	Her2 expr inh	E coli WT exp	PostGolgi yeast	Ecoli tolC
CCC(=O)N1CCc2cc(S(=O)(=O)N3CCc4ccccc4C3)ccc21	i	i	i	i	i
N#CC(C(=O)C1CCCCC1)c1nc2ccccc2[nH]1 (configuration not stated)	47	i	i	i	i
Cc1oc2c(c1C(=O)c1ccc(Cl)cc1)C(=O)C(=O)c1ccccc1-2	58	nt	i	45	nt
COC(=O)c1[nH]c2ccccc2c1NC(=O)CN1CCN(C(=O)c2ccco2)CC1	i	i	i	i	i
Cc1ccc2nc(-c3ccc(Br)o3)oc(=O)c2c1	i	nt	i	36	nt
Cc1cccc(Cn2cc(/C=C/[N+](=O)[O-])c3ccccc32)c1	61.4	nt	i	i	nt
CCC(C)(C)n1nnnc1C(c1cc2cc(OC)ccc2[nH]c1=O)N1CCc2ccccc21 (configuration not stated)	i	i	i	i	i
CC(=O)Nc1ccc(S(=O)(=O)N2CCN(c3cc(C)ccc3C)CC2)cc1	58	i	i	i	i
COC(=O)c1cc2c(-c3ccccc3)cc3ccccn3c-2c1C(=O)OC	43	nt	i	i	nt
Cc1ccc(-c2csc(N/N=C/C=C/c3ccccc3)n2)cc1	i	nt	i	i	nt
O=C(Nc1ccc(Cl)cc1)NC1CCCC1Cc1ccco1 (configuration not stated)	i	i	i	i	100
CCC(C)N1C(=O)CCC1C(=O)O (configuration not stated)	i	nt	i	i	nt
Cc1c(C(=O)NCCSCc2ccc(Cl)cc2Cl)cccc1[N+](=O)[O-]	55	nt	i	i	nt
CCOc1ccc(-c2nnc(NC(=O)c3ccc(OCC(C)C)c(OC)c3)o2)cc1	i	i	i	i	100.0
Cc1ccc(S(=O)(=O)C(C#N)c2nc3ccccc3nc2N2CCCCC2)cc1 (configuration not stated)	nt	i	nt	nt	i
Cc1cc(C(F)F)n2nc(C(=O)Nc3sc4c(c3C#N)CCC(C)C4)nc2n1 (configuration not stated)	33	nt	i	30	nt
COc1ccccc1C(=O)Nc1nnc(-c2ccc3c(c2)CCCC3)o1	i	i	i	i	97.8
Cc1nc2ccc(NS(=O)(=O)c3c(C)c(C)cc(C)c3C)cc2s1	36	nt	i	i	nt
O=C(CN(C(=O)CNC(=O)c1ccco1)c1ccc(Cl)c(Cl)c1)NC1CCCCC1	i	i	i	i	72
COC(=O)c1[nH]c2cccc(OC)c2c1NC(=O)CN1CC2(C)CC1CC(C)(C)C2 (configuration not stated)	i	i	i	i	62
CCCOc1ccccc1NC(=O)c1c(-c2ccccc2)noc1C	i	i	i	i	72
CC1=NN(C(=O)c2cccc(Cn3nc(C)c([N+](=O)[O-])c3C)c2)C(O)(C(F)(F)F)C1 (configuration not stated)	i	nt	i	i	nt
CCOc1ccc2nc(NC(=O)C(CC)Sc3nc(C)cc(=O)[nH]3)sc2c1 (configuration not stated)	i	i	i	i	67
O=C(CCNS(=O)(=O)c1cccs1)N1CCc2ccccc2C1	i	i	i	i	i
Cc1ccc(-c2noc(CCC(=O)N3CCN(c4cccc(C(F)(F)F)c4)CC3)n2)cc1	i	i	i	i	64
SMILES	PostGolgi ctrl	Her2 expr inh	E coli WT exp	PostGolgi yeast	Ecoli tolC
CCc1ccc2[nH]c(=O)c(C(c3nnnn3CCOC)N3CCN(c4ccccc4)CC3)cc2c1 (configuration not stated)	i	i	i	i	i
O=S(=O)(c1ccc(-c2csc(-c3cccnc3)n2)cc1)N1CCCC1	i	i	i	i	i
O=C(c1sc2ccccc2c1Cl)N(Cc1ccccc1)C1CCS(=O)(=O)C1 (configuration not stated)	i	nt	i	i	nt
CCCCC1(C)OC(=O)C(=Cc2ccc(N(C)C)cc2)C(=O)O1 (configuration not stated)	30.9	nt	i	i	nt
CCOCCCNC(=O)C(NC(=O)c1ccc2c(c1)OCO2)c1ccc(OC)cc1 (configuration not stated)	i	i	i	i	i
CC(=O)C1C(c2ccccc2Cl)NC(=O)NC1(O)C(F)(F)F (configuration not stated)	i	i	i	i	i
CC(OC(=O)c1ccccc1NCc1ccco1)C(=O)Nc1ncc(Cl)cc1Cl (configuration not stated)	i	i	i	i	61
CCOC(=O)Cn1c(=O)n(C2CCCC2)c(=O)c2ccccc21	i	i	i	i	i
O=C(Cn1c(NCCO)nc2ccccc21)NCCc1ccccc1	38	i	i	i	i
C#CC(C)(CC)NC(=O)c1cc(OC)c(OC)c(OC)c1 (configuration not stated)	i	i	i	i	i
CC(=O)N(Cc1c(C)nn(-c2ccccc2)c1Cl)c1ccc(Cl)cc1	35	nt	i	i	nt
COc1ccc(C(=O)c2c(C(F)(F)F)oc3c2C(=O)c2ccccc2C3=O)cc1	46	nt	i	84	nt
c1csc(CCNc2ncnc3sc4c(c23)CCC4)c1	82.2	i	i	i	i
CCCNS(=O)(=O)c1ccc(OC)c(Cl)c1Cl	i	nt	i	i	nt
Cc1ccc(-c2csc3ncn(CC(=O)N4CCOCC4)c(=O)c23)cc1	i	nt	i	i	nt
CCOC(=O)C1=C(C)NC(=O)NC1c1ccccc1OCc1c(F)cccc1Cl (configuration not stated)	i	nt	i	i	nt
CCS(=O)(=O)N1CCC(C(=O)NCc2ccc(F)cc2Cl)CC1	i	i	i	i	i
CCN(CC)S(=O)(=O)c1cc(Br)ccc1OC	i	i	i	i	i
c1ccc(-n2c(SCc3nc(-c4cccs4)no3)nnc2-c2ccco2)cc1	34	i	i	i	i
Cc1ccnc(NS(=O)(=O)c2ccc(NS(=O)(=O)Cc3ccccc3)cc2)n1	i	i	i	i	i
O=C(CCC(=O)N1CCOCC1)Nc1nnc(C2CCCCC2)s1	i	nt	i	i	nt
COc1ccc(CCNc2nc(N3CCCCC3)nc(N3CCCCC3)n2)cc1OC	32.0	i	i	i	i
CC(C)c1nc2oc3c(NCC4CCCO4)ncnc3c2c2c1COC(C)(C)C2 (configuration not stated)	34.5	i	i	i	nt
O=C(Nc1cccc(F)c1)C1CCCN1S(=O)(=O)c1cccc2cccnc12 (configuration not stated)	i	i	i	i	i
COCCn1c(SCc2nnc(-c3ccccc3)o2)nc2sc3c(c2c1=O)CCC3	96.1	i	i	i	i
SMILES	PostGolgi ctrl	Her2 expr inh	E coli WT exp	PostGolgi yeast	Ecoli tolC
O=[N+]([O-])c1ccc(Oc2cccc(F)c2)c2ccncc12	38.0	nt	i	i	nt
Nc1nonc1-c1nc2ccccc2n1Cc1ccc(F)cc1Cl	i	i	i	i	i
COc1ccccc1NC(=O)CN1CCN(CC(=O)Nc2ccccc2F)CC1	nt	i	nt	nt	i
CC(C)c1ccc(NC(=O)NC2CCN(CC(=O)Nc3cccc4ccccc34)CC2)cc1	i	nt	i	i	nt
COCCN1C(=O)C(=O)/C(=C(/O)c2cccc(OC)c2)C1c1ccco1 (configuration not stated)	32	i	i	i	i
O=C(Nc1ccc(OC(F)F)cc1)Nc1cccc(C(F)(F)F)c1	64	nt	i	79	nt
Cc1nnc(-c2cccc(Br)c2)c2cn(-c3ccccc3)nc12	i	nt	i	94	nt
Cc1nc2cc(S(=O)(=O)N(C)C)ccc2n1-c1ccccc1	nt	i	nt	nt	i
